Experimental data published in ChEMBL document CHEMBL3763127, “Design, synthesis and biological evaluation of novel asperphenamate derivatives” (Eur J Med Chem, 2016).
Calls of active or inactive are those of the source. No cut-off for these calls is given here.

Columns and labels:
[1] = system: HeLa; assay: Induction of cell cycle arrest in human HeLa cells assessed as accumulation at S phase at 20 uM after 48 hrs by PI staining-based flow cytometric analysis (reference value: 24.17%); assay type: functional
[2] = system: MCF7; assay: Induction of apoptosis in human MCF7 cells assessed as accumulation at subG1 phase at 10 uM after 72 hrs by PI staining-based flow cytometric analysis (reference value: 2.98%); assay type: functional
[3] = system: HeLa; assay: Induction of cell cycle arrest in human HeLa cells assessed as accumulation at S phase at 20 uM after 72 hrs by PI staining-based flow cytometric analysis (reference value: 24.17%); assay type: functional
[4] = system: HeLa; assay: Induction of autophagy in human HeLa cells assessed as increase in LC3-2 level at 20 and 40 uM after 48 hrs by Western blot analysis; assay type: functional, cell-based
Summary of the method: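 Cells were treated with or without compound for 48 h: MCF-7 at 5 and 10 µM, HeLa and BEL-7402 at 20 and 40 µM. Total protein (10 µg) in SDS sample buffer (pH 6.8) was run on 8–15% SDS-PAGE and transferred to PVDF. LC3-I/LC3-II were probed with HRP secondary antibody and ECL detection. The assay was repeated at least three times.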

[5] = system: Bel-7402; assay: Induction of cell cycle arrest in human Bel7402 cells assessed as accumulation at S phase at 20 uM after 72 hrs by PI staining-based flow cytometric analysis (reference value: 25.01%); assay type: functional
[6] = system: MCF7; assay: Induction of apoptosis in human MCF7 cells assessed as accumulation at subG1 phase at 10 uM after 48 hrs by PI staining-based flow cytometric analysis (reference value: 2.98%); assay type: functional
[7] = system: Bel-7402; assay: Induction of autophagy in human Bel7402 cells assessed as increase in autophagosome formation at 20 and 40 uM after 72 hrs by AO staining-based fluorescence microscopic analysis; assay type: functional, cell-based
Summary of the method: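 Cells in RPMI 1640/10% FBS were exposed to compound or 0.1% DMSO for 72 h: MCF-7 at 5 and 10 µM, HeLa and BEL-7402 at 20 and 40 µM. They were incubated with […] acridine orange for 15 min, washed with PBS, and acidic vesicles were imaged by inverted fluorescence microscopy.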

[8] = system: HeLa; assay: Induction of cell cycle arrest in human HeLa cells assessed as accumulation at G2/M phase at 20 uM after 48 hrs by PI staining-based flow cytometric analysis (reference value: 25.44%); assay type: functional
[9] = system: HeLa; assay: Cytotoxicity against human HeLa cells after 3 days by MTT assay; assay type: functional, cell-based; settings: 72 h
Summary of the method: (§1)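 MCF-7, HeLa and BEL-7402 cells were grown in RPMI 1640 with 10% heat-inactivated FBS, 1 mM glutamine and penicillin/streptomycin at 37 °C under 5% CO2. They were exposed to compound for 3 days, then read by MTT at 570 nm. Viability was taken as treated/control absorbance, and IC50 was derived from it. Values are mean SD of three independent experiments.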

[10] = system: Bel-7402; assay: Induction of cell cycle arrest in human Bel7402 cells assessed as accumulation at G0/G1 phase at 20 uM after 72 hrs by PI staining-based flow cytometric analysis (reference value: 49.44%); assay type: functional
[11] = system: HeLa; assay: Induction of autophagy in human HeLa cells assessed as autophagosome accumulation at 20 uM after 72 hrs by MDC staining-based flow cytometric analysis (reference value: 1.92%); assay type: functional
[12] = system: HeLa; assay: Induction of apoptosis in human HeLa cells assessed as accumulation at subG1 phase at 20 uM after 72 hrs by PI staining-based flow cytometric analysis (reference value: 2.89%); assay type: functional
[13] = system: MCF7; assay: Induction of cell cycle arrest in human MCF7 cells assessed as accumulation at G2/M phase at 10 uM after 72 hrs by PI staining-based flow cytometric analysis (reference value: 19.85%); assay type: functional
[14] = Cytotoxicity against human Bel7402 cells after 3 days by MTT assay; assay type: functional, cell-based; settings: Bel-7402, 72 h; summary of the method: as §1
[15] = system: HeLa; assay: Induction of autophagy in human HeLa cells assessed as autophagic cell formation at 40 uM after 72 hrs by MDC staining-based flow cytometric analysis (reference value: 1.92%); assay type: functional
[16] = system: Bel-7402; assay: Induction of cell cycle arrest in human Bel7402 cells assessed as accumulation at G2/M phase at 20 uM after 72 hrs by PI staining-based flow cytometric analysis (reference value: 22.26%); assay type: functional

**Q.** With `Cc1ccc(S(=O)(=O)N[C@H](Cc2ccccc2)C(=O)OC[C@H](Cc2ccccc2)NC(=O)c2ccccc2)cc1` as the molecule, how does the Activity [1] read?
**A.** Its Activity is 25.4%.

**Q.** And the Activity [2]?
**A.** The Activity was 3.76%.

**Q.** And the Activity [3]?
**A.** Its Activity is 25.91%.

**Q.** And the Activity [4]?
**A.** The Activity was “Active”.

**Q.** And the Activity [5]?
**A.** Its Activity is 26.88%.

**Q.** And the Activity [6]?
**A.** The Activity was 3.22%.

**Q.** What about the Activity [7] of the same molecule?
**A.** Its Activity is “Active”.

**Q.** What about the Activity [8] of the same molecule?
**A.** The Activity was 22.18%.

**Q.** And the IC50 [9]?
**A.** The IC50 was 16.8 µM.

**Q.** And the Activity [10]?
**A.** The Activity was 45.89%.

**Q.** And the Activity [11]?
**A.** The Activity was 26.11%.

**Q.** What about the Activity [12] of the same molecule?
**A.** Its Activity is 2.43%.

**Q.** What about the Activity [13] of the same molecule?
**A.** The Activity was 20.07%.

**Q.** And the IC50 [14]?
**A.** Its IC50 is 12.5 µM.

**Q.** And the Activity [15]?
**A.** Its Activity is 49.37%.

**Q.** What about the Activity [16] of the same molecule?
**A.** Its Activity is 22.61%.
